Calls of active or inactive are those of the source. The calls are words filed in the database; no cut-off is given here.
Legend:
[1] = target: T1, GABA-A receptor; alpha-1/beta-2/gamma-2 (Homo sapiens, UniProt P14867+P18507+P47870); assay: Displacement of [3H]Ro15-1788 from recombinant GABA-A alpha1beta2gamma2 receptor benzodiazepine binding site (unknown origin) after 1 hr; type: protein-complex assay
T1 sequence (P14867 whole entry): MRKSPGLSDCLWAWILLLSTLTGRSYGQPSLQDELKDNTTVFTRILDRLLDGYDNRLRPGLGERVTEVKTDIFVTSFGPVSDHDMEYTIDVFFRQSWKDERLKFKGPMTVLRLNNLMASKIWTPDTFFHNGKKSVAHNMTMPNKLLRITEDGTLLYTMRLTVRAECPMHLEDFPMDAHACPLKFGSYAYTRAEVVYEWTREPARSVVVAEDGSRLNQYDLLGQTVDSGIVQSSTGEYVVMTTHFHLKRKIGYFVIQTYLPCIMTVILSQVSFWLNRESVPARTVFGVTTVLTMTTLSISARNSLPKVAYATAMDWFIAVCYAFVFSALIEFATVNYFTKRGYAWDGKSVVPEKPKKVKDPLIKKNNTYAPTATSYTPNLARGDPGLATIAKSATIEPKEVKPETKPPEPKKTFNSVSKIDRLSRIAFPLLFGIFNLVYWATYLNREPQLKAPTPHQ
T1 sequence (P47870 whole entry): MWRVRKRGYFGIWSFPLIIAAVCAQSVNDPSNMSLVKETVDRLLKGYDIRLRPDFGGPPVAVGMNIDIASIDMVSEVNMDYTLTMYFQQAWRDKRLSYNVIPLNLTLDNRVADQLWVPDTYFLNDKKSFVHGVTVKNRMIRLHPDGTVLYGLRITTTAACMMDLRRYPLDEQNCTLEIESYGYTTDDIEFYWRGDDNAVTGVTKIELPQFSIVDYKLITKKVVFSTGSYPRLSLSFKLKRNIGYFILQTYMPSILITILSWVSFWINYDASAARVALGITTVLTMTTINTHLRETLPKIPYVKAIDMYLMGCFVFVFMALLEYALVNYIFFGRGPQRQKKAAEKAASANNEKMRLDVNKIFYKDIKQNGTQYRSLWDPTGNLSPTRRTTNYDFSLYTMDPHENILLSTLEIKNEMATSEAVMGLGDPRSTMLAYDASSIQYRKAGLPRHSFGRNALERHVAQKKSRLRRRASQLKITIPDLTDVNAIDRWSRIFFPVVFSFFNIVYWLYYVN
T1 sequence (P18507 whole entry): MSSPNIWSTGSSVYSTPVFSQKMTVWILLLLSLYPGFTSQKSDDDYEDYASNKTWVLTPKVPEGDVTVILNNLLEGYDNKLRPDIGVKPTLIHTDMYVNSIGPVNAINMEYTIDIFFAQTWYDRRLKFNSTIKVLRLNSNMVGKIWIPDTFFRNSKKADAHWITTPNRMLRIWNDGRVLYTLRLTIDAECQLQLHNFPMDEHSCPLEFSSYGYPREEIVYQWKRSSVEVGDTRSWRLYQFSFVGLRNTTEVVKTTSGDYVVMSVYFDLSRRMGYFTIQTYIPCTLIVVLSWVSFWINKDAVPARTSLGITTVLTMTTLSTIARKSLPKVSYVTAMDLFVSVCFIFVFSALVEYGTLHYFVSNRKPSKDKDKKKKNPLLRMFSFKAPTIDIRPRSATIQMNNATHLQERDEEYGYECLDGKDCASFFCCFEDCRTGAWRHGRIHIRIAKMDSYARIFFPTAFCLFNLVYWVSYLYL
In short: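 Membranes came from clonal mammalian cell lines expressing α1β2γ2, α2β2γ2 or α5β3γ2 receptors, grown in MEM/EBSS with 10% FCS at 37 °C. Membranes were resuspended in 10 mM potassium phosphate, pH 7.4, with 100 mM KCl. Assays used 1–2 nM [3H]Ro15-1788 and test compound from 10^-9 to 10^-5 M, at least six concentrations. Diazepam at 10^-5 M defined nonspecific binding. Incubation ran 1 h at 4 °C. Single-point % inhibition was measured at 10 µM, and Ki by curve fitting; n = 5, in duplicate.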

Mus musculus [2] = assay: Antiamnesic activity in CD1 albino mouse assessed as reversal of scopolamine-induced amnesia at 1 mg/kg, po administered 30 mins prior to scopolamine challenge measured after 24 hrs by passive avoidance test; type: functional, organism-based; parameters: dose 1 mg/kg
In short: (§1)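 Step-through passive avoidance in male CD-1 mice (22–24 g). Test drugs were given po, suspended in 1% carboxymethylcellulose at 10 ml/kg, 30 min before the training session. For the antiamnesic arm, scopolamine 1.5 mg/kg was injected immediately after punishment. Retention latency was compared with CMC-treated controls, n = 10–12 mice per group.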

Mus musculus [3] = assay: Cognitive enhancing effect in CD1 albino mouse assessed as increase in retention latency at 1 to 10 mg/kg, po administered 30 mins prior to testing measured after 24 hrs by passive avoidance test relative to control; type: functional, organism-based; in short: as §1

Structure (SMILES): Cc1cnn2c1n[n+]([O-])c1ccc(OCc3ccncc3)cc12
- Ki [1]: 22.7 nM
- Activity (Mus musculus [2]): Active
- Activity (Mus musculus [3]): Active

Reference: ChEMBL document CHEMBL2346497, “Synthesis of novel cognition enhancers with pyrazolo[5,1-c][1,2,4]benzotriazine core acting at γ-aminobutyric acid type A (GABA(A)) receptor” (Bioorg Med Chem, 2013)
